For data set [1], the system named is MCF7. Description: Growth inhibition of MCF7 cells by crystal violet assay after 24 hrs. The data set is classed as functional, cell-based. The following applies: Homo sapiens, MCF7, 24 h. The method, boiled down:
(§1)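 Cancer lines were grown in RPMI 1640 with 10% FCS and 1% pen-strep and seeded at 1000 cells/well overnight. Drug was given in serum-free medium for 3 or 24 h, then fresh complete medium until controls reached ~80% confluence (3-5 days). Cells were fixed with glutaraldehyde and stained with crystal violet, solubilised in 70% ethanol and read at 588 nm. IC50 is log molar, with six replicates per concentration and ≥2 experiments.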

The test system of data set [2] is NCI/ADR-RES. Description: Growth inhibition of MCF7/Adr cells by crystal violet assay after 24 hrs. To be noted: Homo sapiens. The data set is classed as functional, cell-based. The method, boiled down:
as §1

For the next data set, the system named is SHP77. In words: Growth inhibition of SHP77 cells by crystal violet assay after 24 hrs. The format is functional, cell-based. The following applies: Homo sapiens, SHP77, 24 h. Put shortly: as §1
Data set [3] concerns H9c2. Description: Growth inhibition of H9c2(2-1) cells by crystal violet assay after 24 hrs. To be noted: Rattus norvegicus, H9c2, 24 h.
Data set [4] concerns HepG2. In words: Growth inhibition of HepG2 cells by crystal violet assay after 24 hrs. To be noted: Homo sapiens, HepG2, 24 h. The data set is classed as functional, cell-based. Put shortly: as §1
For another data set, the system named is DU-145. In words: Growth inhibition of DU145 cells by crystal violet assay after 24 hrs. The format is functional, cell-based. To be noted: Homo sapiens, DU-145, 24 h. Put shortly:
as §1

Data set [5] concerns SK-HEP1. In words: Growth inhibition of SK-HEP-1 cells by crystal violet assay after 24 hrs. The data set is classed as functional, cell-based. The following applies: Homo sapiens, SK-HEP1, 24 h. The method, boiled down: as §1
The test system of data set [6] is Vero. In words: Cytotoxicity against Vero cells by MTT assay after 24 hrs. The data set is classed as functional, cell-based. The following applies: Chlorocebus sabaeus. The method, boiled down: (§2)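 Vero cells were grown in DMEM with 10% FCS and 1% pen-strep at 37 °C in 5% CO2. They were seeded at 1000 cells/well and left overnight to adhere. Drug was given in serum-free medium for 3 or 24 h, then replaced with fresh complete medium until untreated wells reached ~80% confluence (3-5 days). MTT was read at 554 nm and IC50 given as log molar. Each concentration was run in six wells, each experiment at least twice.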

Data set [7] deals with NCI/ADR-RES. Description: Growth inhibition of MCF7/Adr cells by crystal violet assay after 3 hrs. The data set is classed as functional, cell-based. To be noted: Homo sapiens. The method, boiled down:
as §1

For data set [8], the system named is HepG2. Description: Growth inhibition of HepG2 cells by crystal violet assay after 3 hrs. The data set is classed as functional, cell-based. To be noted: Homo sapiens, HepG2, 3 h. The method, boiled down: (§3)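 Cells were seeded at 1000/well and left to adhere overnight at 37 °C in 5% CO2. They were then exposed for 3 h to a range of drug concentrations in serum-free RPMI 1640. Medium was replaced with fresh RPMI containing 10% fetal calf serum and 1% pen-strep, and cells were grown until untreated controls reached ~80% confluence (3-5 days). Cells were fixed with glutaraldehyde, stained with crystal violet, and the dye was solubilised in 70% ethanol before reading OD at 588 nm. IC50 is given as log molar. Each concentration was run six-fold, and each experiment at least twice.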

The subject of data set [9] is SK-HEP1. Description: Growth inhibition of SK-HEP-1 cells by crystal violet assay after 3 hrs. The following applies: Homo sapiens, SK-HEP1, 3 h. The format is functional, cell-based. Put shortly:
as §1

In data set [10] the test system is H9c2. In words: Growth inhibition of rat H9c2(2-1) cells by MTT assay after 3 hrs. The following applies: H9c2, 3 h. The data set is classed as functional, cell-based. Put shortly: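 Rat cardiomyocytes were kept in DMEM with 10% FCS and pen-strep and seeded at 500 cells/well overnight. They got serum-free drug medium for 3 h, then fresh complete medium until controls reached ~80% confluence (3-5 days). Read-out was MTT optical density at 554 nm, with IC50 as log molar concentration. There were six replicates per concentration and at least two experiments.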

In data set [11] the test system is MCF7. In words: Growth inhibition of MCF7 cells by crystal violet assay after 3 hrs. The format is functional, cell-based. The following applies: Homo sapiens, MCF7, 3 h. Put shortly:
as §3

In data set [12] the test system is Vero. In words: Cytotoxicity against Vero cells by MTT assay after 3 hrs. The data set is classed as functional, cell-based. The following applies: Chlorocebus sabaeus. Put shortly: as §2
Data set [13] has as its system SK-HEP1. Description: Decrease in drug uptake in SK-HEP-1 cells by flow cytometry at 0.5 uM in presence of 10% fetal bovine serum. Also noted: scale not given: the % may be the effect or the level left. The format is functional, Homo sapiens. Put shortly:
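SK-HEP-1 cells at 200,000 per well were attached overnight. They were then exposed at 37 °C to 0.5 μM drug (final) in RPMI with 10% fetal bovine serum or without serum. Cells were trypsinized at 0.5, 1, 1.5, 2 and 3 h and Dox fluorophore measured by flow cytometry. Mean fluorescence was divided by untreated control to give relative fluorescence.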

Data set [14] can be described thus: Stability in buffer at pH 7.4 after 24 hrs. The data set is classed as physicochemical. The following applies: pH 7.4, 24 h. The method, boiled down:
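The compound was held in pH 7.4 buffer, without cells or growth medium, for 24 h at ambient temperature. Hydrolysis was followed by HPLC.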

For `CCCCCOC(=O)Nc1ccc(COC(=O)N2CO[C@@H]3[C@H](C)O[C@@H](O[C@H]4C[C@](O)(C(=O)CO)Cc5c(O)c6c(c(O)c54)C(=O)c4c(OC)cccc4C6=O)C[C@@H]32)cc1`, the concentration for half-maximal inhibition (IC50) in the data set on MCF7 [1] is 2510 nM; in the data set with NCI/ADR-RES [2] it was 316 nM; in the data set with SHP77, 50.1 nM; in the data set with H9c2 [3] it was 631 nM; in the data set on HepG2 [4] it was 50.1 nM; with DU-145, 200 nM. In addition, the IC50 in the data set on SK-HEP1 [5] and with Vero [6] was 1000 nM throughout.

As for `CCCCOC(=O)Nc1ccc(COC(=O)N2CO[C@@H]3[C@H](C)O[C@@H](O[C@H]4C[C@](O)(C(=O)CO)Cc5c(O)c6c(c(O)c54)C(=O)c4c(OC)cccc4C6=O)C[C@@H]32)cc1`, the IC50 with MCF7 [1] is 79400 nM; with NCI/ADR-RES [2], 1260 nM; with SHP77 it was 79.4 nM; with H9c2 [3], 63.1 nM; in the data set with HepG2 [4], 20 nM; in the data set with DU-145, 501 nM. Moreover, the results for the IC50 in the data set with SK-HEP1 [5] and in the data set on Vero [6] were 1580 nM and 794 nM, respectively.

As to `COc1cccc2c1C(=O)c1c(O)c3c(c(O)c1C2=O)C[C@@](O)(C(=O)CO)C[C@@H]3O[C@H]1C[C@H](N)[C@H](O)[C@H](C)O1` [DOXORUBICIN], the IC50 in the data set with NCI/ADR-RES [7] is 6310 nM; in the data set with MCF7 [1], 12.6 nM; in the data set with NCI/ADR-RES [2], 2510 nM; in the data set with HepG2 [8], 200 nM; with SHP77, 126 nM; in the data set with H9c2 [3], 20 nM. Besides, the 50% inhibitory concentration (IC50) in the data set with HepG2 [4] was 31.6 nM; in the data set with DU-145, 31.6 nM; in the data set with SK-HEP1 [9] it was 100 nM; in the data set with SK-HEP1 [5], 50.1 nM; in the data set with H9c2 [10] it was 31.6 nM; in the data set on Vero [6], 501 nM. The results for the IC50 in the data set on MCF7 [11] and in the data set on Vero [12] were 316 nM and 1000 nM, respectively.

For the molecule `CCOC(=O)N1CO[C@@H]2[C@H](C)O[C@@H](O[C@H]3C[C@](O)(C(=O)CO)Cc4c(O)c5c(c(O)c43)C(=O)c3c(OC)cccc3C5=O)C[C@@H]21`, the IC50 is 5010 nM in the data set with NCI/ADR-RES [7]; less than 1000 nM in the data set on MCF7 [1]; more than 10000 nM with NCI/ADR-RES [2]; more than 1000 nM in the data set with HepG2 [8]; more than 1000 nM in the data set with HepG2 [4]; more than 1000 nM in the data set on SK-HEP1 [9]. For the same molecule, the figures for the IC50 in the data set on SK-HEP1 [5], in the data set with H9c2 [10] and with MCF7 [11] were more than 1000 nM, 1580 nM and more than 1000 nM, respectively.

For `COc1cccc2c1C(=O)c1c(O)c3c(c(O)c1C2=O)C[C@@](O)(C(=O)CO)C[C@@H]3O[C@H]1C[C@@H]2NCO[C@@H]2[C@H](C)O1` [DOXAZOLIDINE], the IC50 is 3.16 nM in the data set with NCI/ADR-RES [7]; 10 nM with HepG2 [8]; 3.98 nM in the data set with SK-HEP1 [9]; 31.6 nM in the data set with H9c2 [10]; 7.94 nM with Vero [6]; 3.16 nM with MCF7 [11]. Also, the IC50 in the data set with Vero [12] was 6.31 nM.

Take `CCCCOC(=O)N1CO[C@@H]2[C@H](C)O[C@@H](O[C@H]3C[C@](O)(C(=O)CO)Cc4c(O)c5c(c(O)c43)C(=O)c3c(OC)cccc3C5=O)C[C@@H]21`: the IC50 in the data set with MCF7 [1] is 794 nM; in the data set with NCI/ADR-RES [2], 631 nM; in the data set on SHP77 it was 251 nM; in the data set with H9c2 [3] it was 1580 nM; in the data set with HepG2 [4] it was 200 nM; in the data set on DU-145, 398 nM. The IC50 is 398 nM in the data set with SK-HEP1 [5] and 501 nM with Vero [6].

For the molecule `CCCCCOC(=O)N1CO[C@@H]2[C@H](C)O[C@@H](O[C@H]3C[C@](O)(C(=O)CO)Cc4c(O)c5c(c(O)c43)C(=O)c3c(OC)cccc3C5=O)C[C@@H]21`, the IC50 is 794 nM in the data set on MCF7 [1]; 1000 nM in the data set on NCI/ADR-RES [2]; more than 1000 nM with HepG2 [8]; 501 nM with SHP77; 251 nM in the data set on H9c2 [3]; 316 nM in the data set with HepG2 [4]. In addition, the IC50 was 1000 nM in the data set on DU-145; more than 1000 nM in the data set with SK-HEP1 [9]; 200 nM in the data set with SK-HEP1 [5]; 5010 nM in the data set on Vero [6]; more than 1000 nM with MCF7 [11]; 3980 nM with Vero [12]. In the data set on SK-HEP1 [13], the Activity was 25%. Also, in data set [14], the Stability result is given as “Stable”.

The record behind these values is ChEMBL document CHEMBL1137367, “Design, synthesis, and preliminary evaluation of doxazolidine carbamates as prodrugs activated by carboxylesterases” (J Med Chem, 2006).
